# Measurements reported in ChEMBL document CHEMBL1148178, “Dicranin, an antimicrobial and 15-lipoxygenase inhibitor from the moss Dicranum scoparium” (1993).
# How the values were obtained:
# Type in all cases: functional
# Conditions in all cases: read-out: Diameter of inhibition zone
# [1] = tested on: Bacillus subtilis; assay: Antibacterial activity against Bacillus subtilis NCIB 3610 at 1000 ug/disk after 24 hrs by disk diffusion assay
# In short: (§1)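 Sterile 6 mm filter-paper disc bearing sample set in the centre of a Petri dish of 15 ml plate count agar. Overlaid with 3 ml soft nutrient agar (nutrient broth + 0.7% agar) seeded with 1% of a 16–18 h culture of the test strain. Read-out is the diameter of the growth-free zone around the disc.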
# [2] = tested on: Enterococcus faecalis; assay: Antibacterial activity against Streptococcus faecalis NCIB 775 at 1000 ug/disk after 24 hrs by disk diffusion assay
# In short: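 Test material loaded onto 6 mm sterile filter-paper discs. Each disc sits at the centre of a plate of 15 ml plate count agar overlaid with 3 ml soft nutrient agar (nutrient broth + 0.7% agar) carrying 1% of a 16–18 h culture. Activity is read as the diameter of the no-growth zone around the disc.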
# [3] = tested on: Bacillus cereus; assay: Antibacterial activity against Bacillus cereus NCIB 3329 at 500 ug/disk after 24 hrs by disk diffusion assay; in short: as §1
# [4] = tested on: Staphylococcus aureus; assay: Antibacterial activity against Staphylococcus aureus T-AQ 49/YF29 at 1000 ug/disk after 24 hrs by disk diffusion assay; in short: as §1
# [5] = tested on: Geobacillus stearothermophilus; assay: Antibacterial activity against Bacillus stearothermophilus NCA 1518 at 1000 ug/disk after 24 hrs by disk diffusion assay; in short: as §1
structure (smiles),measurement,setting,value
CCCCCC/C=C\CCCCCCCC(=O)O [PALMITOLEIC ACID],zone of inhibition at 1000 µg/disc,[1],14 mm
same,zone of inhibition at 1000 µg/disc,[2],20 mm
same,zone of inhibition at 500 µg/disc,[3],14 mm
same,zone of inhibition at 1000 µg/disc,[4],22 mm
same,zone of inhibition at 1000 µg/disc,[5],45 mm
